ChEMBL document CHEMBL1153148, “Addressing species specific metabolism and solubility issues in a quinoline series of oral PDE4 inhibitors” (Bioorg Med Chem Lett, 2010)
pIC50: −log10 of the molar value. In brackets after ≈: the same amount, converted by molar mass.

Columns and labels:
[1] = Aqueous solubility of the compound; format: physicochemical
[2] = biological target: 3',5'-cyclic-AMP phosphodiesterase 4B (Homo sapiens, UniProt Q07343); test: Inhibition of PDE4B catalytic domain by scintillation proximity assay
Sequence of 3',5'-cyclic-AMP phosphodiesterase 4B (Q07343 whole entry, the tested form may be a part): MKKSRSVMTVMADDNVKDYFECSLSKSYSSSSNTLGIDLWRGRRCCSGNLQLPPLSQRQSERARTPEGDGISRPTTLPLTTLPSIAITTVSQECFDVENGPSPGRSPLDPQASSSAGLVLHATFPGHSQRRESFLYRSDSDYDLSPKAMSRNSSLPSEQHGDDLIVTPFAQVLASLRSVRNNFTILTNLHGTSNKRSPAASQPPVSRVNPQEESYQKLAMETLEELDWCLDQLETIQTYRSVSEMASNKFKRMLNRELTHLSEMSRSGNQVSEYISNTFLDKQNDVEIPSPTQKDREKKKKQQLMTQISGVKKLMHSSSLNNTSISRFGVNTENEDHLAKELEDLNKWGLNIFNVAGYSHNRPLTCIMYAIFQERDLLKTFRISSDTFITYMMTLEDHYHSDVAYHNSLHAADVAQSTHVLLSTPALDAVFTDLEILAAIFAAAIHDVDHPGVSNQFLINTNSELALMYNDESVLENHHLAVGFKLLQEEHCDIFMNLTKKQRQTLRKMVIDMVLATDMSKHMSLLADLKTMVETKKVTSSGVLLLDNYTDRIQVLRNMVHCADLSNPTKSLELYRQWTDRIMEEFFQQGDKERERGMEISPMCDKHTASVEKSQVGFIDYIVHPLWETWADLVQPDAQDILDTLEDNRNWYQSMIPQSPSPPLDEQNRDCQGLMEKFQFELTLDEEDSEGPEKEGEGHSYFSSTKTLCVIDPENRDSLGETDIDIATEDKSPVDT
Procedure, shortened: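 PDE4B catalytic activity inhibition measured by scintillation proximity assay; pIC50 reported as mean of two determinations.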

[3] = Oral bioavailability in rat; format: ADME, organism-based; conditions: in vivo
Blood = test: Inhibition of LPS-induced TNFalpha production in human whole blood; format: functional, tissue-based
[4] = Selectivity for PDE4B over PDE7
[5] = Selectivity for PDE4B over PDE1
[6] = Oral bioavailability in cynomolgus monkey; format: ADME, organism-based, Macaca fascicularis; conditions: in vivo
Procedure, shortened: (§1)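 Cynomolgus monkey pharmacokinetics after oral dosing as a solution in 10% DMSO, 15% PEG400, 75% water; a second arm used suspension dosing of particle-size-reduced material in 1% methyl cellulose. Values are means of three experiments.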

[7] = Clearance in cynomolgus monkey plasma; format: ADME, organism-based, Macaca fascicularis; procedure, shortened: as §1
[8] = Selectivity for PDE4B over PDE2
[9] = Half life in cynomolgus monkey; format: ADME, organism-based, Macaca fascicularis; conditions: in vivo; procedure, shortened: as §1
[10] = Selectivity for PDE4B over PDE6
[11] = Selectivity for PDE4B over PDE3
[12] = Selectivity for PDE4B over PDE5

solubility [1] | pIC50 [2] | bioavailability [3] | pIC50 (Blood) | Selectivity ratio [4] | Selectivity ratio [5] | bioavailability [6] | clearance [7] | Selectivity ratio [8] | half-life [9] | Selectivity ratio [10] | Selectivity ratio [11] | Selectivity ratio [12] | SMILES
7 µg/mL (≈ 18.4 µM) | 9.10 | 66% | 7.50 | – | – | – | – | – | – | – | – | – | CS(=O)(=O)c1ccc2c(c1)C(Nc1cncc(Cl)c1)=C(C(N)=O)NN2
1 µg/mL (≈ 2.61 µM) | > 9.00 | 17% | 8.60 | > 100 | > 100 | 64% | 1.6 mL/min/kg | > 100 | 7.2 h | > 100 | > 100 | > 100 | Cc1cc(S(C)(=O)=O)cc2c1NNC(C(N)=O)=C2Nc1cccc(C#N)c1
– | 9.20 | – | 6.80 | – | – | – | – | – | – | – | – | – | CS(=O)(=O)c1cc(F)c2c(c1)C(Nc1cncc(F)c1)=C(C(N)=O)NN2
1 µg/mL (≈ 2.63 µM) | – | – | 7.90 | – | – | 33% | 82 mL/min/kg | – | 0.8 h | – | – | – | Cc1cc(S(C)(=O)=O)cc2c(Nc3cccc(C#N)c3)c(C(N)=O)cnc12
37 µg/mL (≈ 98 µM) | > 9.30 | 34% | 8.30 | – | – | – | – | – | – | – | – | – | Cc1cc(S(C)(=O)=O)cc2c1NNC(C(N)=O)=C2Nc1cncc(F)c1
– | 9.00 | – | 7.60 | – | – | 52% | 5.9 mL/min/kg | – | 4.2 h | – | – | – | Cc1cc(S(C)(=O)=O)cc2c(Nc3cccc(C#N)c3)c(C(N)=O)c(=O)[nH]c12
– | 9.50 | 41% | 8.00 | – | – | – | – | – | – | – | – | – | CCn1nccc1NC1=C(C(N)=O)NNc2c(C)cc(S(=O)(=O)CC)cc21
1 µg/mL (≈ 2.47 µM) | 9.30 | 57% | 7.90 | – | – | – | – | – | – | – | – | – | CC(C)(C)S(=O)(=O)c1ccc2c(c1)C(Nc1cncc(F)c1)=C(C(N)=O)NN2
12 µg/mL (≈ 30.5 µM) | 10.10 | 50% | 8.80 | – | – | – | – | – | – | – | – | – | Cc1cc(S(C)(=O)=O)cc2c1NNC(C(N)=O)=C2Nc1cncc(Cl)c1
